Reference: PubChem BioAssay AID504518 (Sanford-Burnham Center for Chemical Genomics, 2011)
The source made the active and inactive calls.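 How the source made its calls: active means mean IC50 at or below 20 µM; inactive means the rest.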

Tested on: HEK-293T NF-kB-Luc, TNFa-induced, luciferase luminescence 14 h
Assay: TNFa-induced NF-kB reporter inhibition, SAR follow-up, selectivity assay for B-cell antigen receptor NF-kB inhibitors, cell-based, HEK-293T, luminescence (AID 504518)
Method in brief: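 material = HEK-293-T cells carrying an NF-kB-driven luciferase reporter | amount = 6000 cells per well | buffer or medium = phenol-red-free DMEM | reagent = TNF-alpha stimulus at 0.1 ng/mL final | compound dosing = dose series, DMSO at most 1% | times = 14 h compound exposure at 37 °C, 5% CO2 | measured by = SteadyGlo luminescence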

| Compound | IC50 |
| --- | --- |
| CCC(C)NC(=O)CCc1nc(-c2ccc(C(C)(C)C)cc2)no1 (stereo not drawn) | 3 µM |
| COC(=O)CCc1nc(-c2ccc(C(C)(C)C)cc2)no1 | 0.22 µM |
| CCOc1ccc(-c2nc(CSCC(=O)NCC3CC3)c(C)o2)cc1 | 55.4 µM (inactive) |
| CCOc1cccc(-c2nc(CSCC(=O)NC3CC3)c(C)o2)c1 | > 79 µM (inactive) |
| CCc1ccc(-c2noc(CCC(=O)NC3CC3)n2)cc1 | 21.1 µM (inactive) |
| CCOc1ccc(-c2noc(CCC(=O)O)n2)cc1 | 10.6 µM |
| CCNC(=O)CCc1nc(-c2ccccc2C)no1 | > 79 µM (inactive) |
| CCOc1ccc(-c2nc(CSCC(=O)N(C)C)c(C)o2)cc1 | 78.5 µM (inactive) |
| CN(C)C(=O)CCc1nc(-c2ccc(C(C)(C)C)cc2)no1 | 42.2 µM (inactive) |
| CCCOc1ccc(-c2nc(CSCC(=O)NCc3ccco3)c(C)o2)cc1 | 9.74 µM |
| CCOc1ccc(-c2nc(CSCC(=O)NCc3ccco3)c(C)o2)cc1 | 21.4 µM (inactive) |
| CCNC(=O)CCc1nc(-c2ccc(CC)cc2)no1 | 65.3 µM (inactive) |
| CCCCOc1ccc(-c2nc(CSCC(=O)O)c(C)o2)cc1 | 0.04 µM |
| CCNC(=O)CCc1nc(-c2cccc(OC)c2)no1 | > 79 µM (inactive) |
| COc1cccc(-c2cc(=O)c3cc(NC(=O)c4ccc(N(C)C)cc4)ccc3[nH]2)c1 | 15.2 µM |
| CCNC(=O)CCc1nc(-c2c(Cl)cccc2Cl)no1 | > 79 µM (inactive) |
| Cc1ccc(-c2nc(CSCC(=O)NCc3ccco3)c(C)o2)cc1 | 33.6 µM (inactive) |
| CCOc1ccccc1-c1nc(CSCC(=O)O)c(C)o1 | > 79 µM (inactive) |
| CCOc1ccc(-c2nc(CSCC(=O)NC3CCC3)c(C)o2)cc1 | 38.7 µM (inactive) |
| O=C(CCc1nc(-c2ccccc2)no1)NC1CC1 | > 79 µM (inactive) |
| CCOc1ccc(-c2nc(CSCC(N)=O)c(C)o2)cc1 | > 79 µM (inactive) |
| Cc1oc(-c2ccccc2)nc1CSCC(=O)NC1CC1 | > 79 µM (inactive) |
| CCc1ccc(-c2noc(CCC(=O)NC)n2)cc1 | > 79 µM (inactive) |
| CCCCc1ccc(-c2noc(CCC(=O)NCC)n2)cc1 | 0.77 µM |
| CCOc1ccc(-c2nc(CSCC(=O)NC3CC3)c(-c3ccccc3)o2)cc1 | > 79 µM (inactive) |
| CCNC(=O)CCc1nc(-c2cccc(C)c2)no1 | > 79 µM (inactive) |

| Compound | IC50 |
| --- | --- |
| CCCCc1ccc(-c2noc(CCC(=O)NC(C)(C)C)n2)cc1 | 0.66 µM |
| CCc1ccc(-c2noc(CCC(=O)NC(C)(C)C)n2)cc1 | 22 µM (inactive) |
| CC(C)(C)NC(=O)CCc1nc(-c2ccccc2)no1 | > 79 µM (inactive) |
| CCNC(=O)CCc1nc(-c2ccc(C(C)C)cc2)no1 | 21.3 µM (inactive) |
| CNC(=O)CCc1nc(-c2ccc(C(C)C)cc2)no1 | 56.9 µM (inactive) |
| CC(C)c1ccc(-c2noc(CCC(=O)NC(C)(C)C)n2)cc1 | 5 µM |
| C#CCNC(=O)CSCc1nc(-c2ccc(OCC)cc2)oc1C | > 79 µM (inactive) |
| CC(C)(C)c1ccc(-c2noc(CCC(=O)NC3CCC3)n2)cc1 | 1.18 µM |
| Cc1ccc(-c2nc(CSCC(=O)NC3CC3)c(C)o2)cc1 | 71.1 µM (inactive) |
| CC(C)c1ccc(-c2noc(CCC(=O)NC3CC3)n2)cc1 | 3.11 µM |
| Cc1oc(-c2ccc(C(F)(F)F)cc2)nc1CSCC(=O)O | 0.38 µM |
| Cc1oc(-c2ccc(OC(F)(F)F)cc2)nc1CSCC(=O)O | 0.11 µM |
| COc1cccc(-c2cc(=O)c3cc(NC(=O)c4ccccc4)ccc3[nH]2)c1 | > 79 µM (inactive) |
| CCNC(=O)CCc1nc(-c2ccccc2Cl)no1 | > 79 µM (inactive) |
| Cc1oc(-c2ccccc2)nc1CSCC(=O)NCc1ccco1 | > 79 µM (inactive) |
| CCNC(=O)CCc1nc(-c2ccc(OCC)cc2)no1 | > 79 µM (inactive) |
| Cc1oc(-c2ccc(C(F)(F)F)cc2)nc1CSCC(=O)NC1CC1 | 24.4 µM (inactive) |
| CNC(=O)CCc1nc(-c2ccccc2)no1 | > 79 µM (inactive) |
| CCCCc1ccc(-c2noc(CCC(=O)NC(C)CC)n2)cc1 (stereo not drawn) | 0.51 µM |
| COc1ccc(-c2nc(CSCC(=O)NCc3ccco3)c(C)o2)cc1 | 35.8 µM (inactive) |
| COc1ccc(-c2nc(CSCC(=O)NC3CC3)c(C)o2)cc1 | > 79 µM (inactive) |
| CCNC(=O)CCc1nc(-c2ccc(C(C)(C)C)cc2)no1 | 35.8 µM (inactive) |
| CCOc1ccc(-c2nc(CSCC(=O)NC)c(C)o2)cc1 | > 79 µM (inactive) |
| CCOc1ccc(-c2nc(CSCC(=O)NC(C)(C)C)c(C)o2)cc1 | 37.7 µM (inactive) |
| Cc1oc(-c2ccc(OC(F)(F)F)cc2)nc1CSCC(=O)NC1CC1 | 27.9 µM (inactive) |
| CCCCOc1ccc(-c2nc(CSCC(=O)NCc3ccco3)c(C)o2)cc1 | 13.1 µM |

| Compound | IC50 |
| --- | --- |
| CCc1ccc(-c2nc(CSCC(=O)NC3CC3)c(C)o2)cc1 | 42.2 µM (inactive) |
| CCc1ccc(-c2noc(CCC(=O)NC(C)CC)n2)cc1 (stereo not drawn) | 14.1 µM |
| CCOc1ccc(-c2nc(CSCC(=O)NC3CC3)c(C)o2)cc1 | > 79 µM (inactive) |
| CCCOc1ccc(-c2nc(CSCC(=O)O)c(C)o2)cc1 | 0.03 µM |
| COc1ccc(C(=O)Nc2ccc3[nH]c(-c4cccc(OC)c4)cc(=O)c3c2)cc1 | > 79 µM (inactive) |
| CCOc1ccccc1-c1nc(CSCC(=O)NC2CC2)c(C)o1 | > 79 µM (inactive) |
| CCc1ccc(-c2nc(CSCC(=O)NC3CC3)c(-c3ccccc3)o2)cc1 | > 79 µM (inactive) |
| CCCCc1ccc(-c2noc(CCC(=O)NC)n2)cc1 | 1.98 µM |
| CCC(C)NC(=O)CCc1nc(-c2ccccc2)no1 (stereo not drawn) | > 79 µM (inactive) |
| CCCCc1ccc(-c2noc(CCC(=O)NC3CC3)n2)cc1 | 0.55 µM |
| CC(C)(C)c1ccc(-c2noc(CCC(=O)O)n2)cc1 | 0.29 µM |
| CNC(=O)CCc1nc(-c2ccc(C(C)(C)C)cc2)no1 | 66.8 µM (inactive) |
| CCOC(=O)CC(NC(=O)c1ccc(Br)cc1)c1ccc(F)c([N+](=O)[O-])c1 (stereo not drawn) | 73.4 µM (inactive) |
| CCN(CC)C(=O)CCc1nc(-c2ccc(C(C)(C)C)cc2)no1 | 16.8 µM |
| CCNC(=O)CCc1nc(-c2ccccc2)no1 | > 79 µM (inactive) |
| CCOc1ccc(-c2nc(CSCC(=O)N3CCOCC3)c(C)o2)cc1 | 64.6 µM (inactive) |
| CC(C)Nc1ccc(C(CC(=O)O)NC(=O)c2ccccc2)cc1[N+](=O)[O-] (stereo not drawn) | > 79 µM (inactive) |
| CCc1ccc(-c2nc(CSCC(=O)NCc3ccco3)c(C)o2)cc1 | > 79 µM (inactive) |
| CCOc1ccc(-c2nc(CSCC(=O)O)c(C)o2)cc1 | 0.04 µM |
| O=C(O)CCc1nc(-c2ccccc2)no1 | > 79 µM (inactive) |
| CC(C)(C)c1ccc(-c2noc(CCC(N)=O)n2)cc1 | 0.78 µM |
| CCCOc1ccc(-c2nc(CSCC(=O)NC3CC3)c(C)o2)cc1 | 31.5 µM (inactive) |
| CC(C)(C)c1ccc(-c2noc(CCC(=O)NC3CC3)n2)cc1 | 12 µM |
| CCCCOc1ccc(-c2nc(CSCC(=O)NC3CC3)c(C)o2)cc1 | 11.1 µM |
| CCC(C)NC(=O)CCc1nc(-c2ccc(C(C)C)cc2)no1 (stereo not drawn) | 3.48 µM |
| CCNC(=O)CCc1nc(-c2cccc(F)c2)no1 | > 79 µM (inactive) |
